Hits are enriched below; roughly 2.7% of the tested compounds scored in any of these assays.
Mdm2 ligase inh: inhibitors of human Mdm2 E3 ubiquitin ligase; cell-based MDM2 ubiquitination luciferase reporter, 2 h; 0 = plate control, 100 = twice control, blank-subtracted; Q00987; signal enhancement, % at 5 µM; 210,000 tested, 0.11% active;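 active = signal enhancement of 30% or more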;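 also: luminescence tracks abundance of the self-degrading MDM2-luciferase fusion protein; higher signal means inhibition of MDM2 E3 ligase activity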
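system = mammalian cells stably expressing self-ubiquitinating, self-degrading MDM2 E3–luciferase fusion | quantity = 2000 cells per well seeded | incubation = 4 h cell settling then 2 h compound exposure, 37 °C | signal = SteadyLite luminescence, 15 min reagent step | benchmarks = plate control and blank wells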
Wee1 degr inh: inhibitors of human Wee1 degradation | P30291 | HeLa Luc-Wee1K328M stability, luciferase luminescence; 100% = proteasome inhibitor MG132 effect | reporter increase, % at 5 µM | 220,000 tested, 1.2% active | AID 1321;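 active = activation above the mean of all tested compounds plus 3 SD, set per screening run, cut at about 8.8% in these data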;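 also: cells exposed to compound for 20 h before luminescence read; 0% = DMSO alone and 100% = MG132 at 30 µM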
Hck-Nef inh: inhibitors of human Hck kinase activated by Nef | AID 463187 | Recombinant Hck-YEEI plus Nef, Z-Lyte FRET kinase assay | P08631 | 220,000 tested, 0.68% active | inhibition, % at 20 µM;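 active = Hck-Nef kinase inhibition above about 50%, limit read from the data; inactive = inhibition below that limit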;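 also: 0% = DMSO with Hck plus Nef and 100% = Hck alone without Nef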
TbHK1 inh: T. brucei hexokinase 1 inhibition | recombinant TbHK1, G6PDH-coupled NADH A340 | inhibition, % at 10 µM | 220,000 tested, 0.11% active;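 active = inhibition of 50% or more in the single-dose primary screen; inactive = inhibition below 50%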
14-3-3 Bad PPI: disrupts binding of bovine 14-3-3 zeta to phospho-Bad peptide; inhibition, % at 21.7 µM; TR-FRET 14-3-3zeta/Dy647-pBad peptide displacement, 1 h; 220,000 tested, 0.71% active; P63103;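 active = inhibition above about 70%, limit read from the data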;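 also: 0% = full 14-3-3 plus peptide FRET controls and 100% = background without 14-3-3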
Target sequence (P63103 whole entry, looked up): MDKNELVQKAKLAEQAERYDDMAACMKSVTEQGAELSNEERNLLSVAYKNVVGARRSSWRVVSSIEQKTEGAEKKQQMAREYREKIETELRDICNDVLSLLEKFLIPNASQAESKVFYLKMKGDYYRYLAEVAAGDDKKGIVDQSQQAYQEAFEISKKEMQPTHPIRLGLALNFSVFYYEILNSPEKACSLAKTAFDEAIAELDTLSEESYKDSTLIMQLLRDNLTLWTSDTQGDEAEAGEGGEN
Starred values were filed as active, the others as inactive; nt = no result shown; [ ] = remark or other dose.

SMILES	Mdm2 ligase inh	Wee1 degr inh	Hck-Nef inh	TbHK1 inh	14-3-3 Bad PPI
O=C1NC(=Nc2ccc(Cl)cc2)/C(=C/c2ccco2)S1	-2.4	3.0	11.6	4.2	80.8*[fluorescence artefact?]
C=CCc1cccc(/C=N/NC(=O)c2ccccc2OC)c1O	-52.6	8.9*	7.6	-9.6	-12.1
CCC(Oc1ccccc1)C(=O)N1CC(C)CC(C)C1 (stereo not given)	-17.0	-2.4	15.0	5.3	11.8
O=C(Nc1cccc(Cl)c1)c1ccc(F)c(S(=O)(=O)N2CCN(c3ccccn3)CC2)c1	-2.7	-1.1	2.9	-2.4	-5.5
Cc1ccc(OCc2nnc(SCCN3CCOCC3)n2C)cc1	-6.5	-1.3	-0.9	-0.7	17.4
CS(=O)(=O)c1cc([N+](=O)[O-])c(Sc2nc3ccccc3[nH]2)c([N+](=O)[O-])c1	-13.9	-0.9	-0.4	-11.7	87.1*
COc1cc(OC)nc(/N=C/N(C)C)n1	-7.8	32.5*	3.0	2.7	-1.8
CC(=O)Nc1ccc(S(=O)(=O)C(C#N)c2nc3ccccc3nc2NCCO)cc1 (stereo not given)	-7.7	2.3	148.4*	-27.3	2.3
COc1ccc(C)cc1C1=Nc2ccccc2C1(C)C	30.4*	3.1	5.6	4.8	-4.2
CC(C)C(=O)OC/C(O)=C(\C#N)c1nc2ccccc2[nH]1	-15.0	6.5	26.3	-7.7	-18.8
COc1cccc(CC2(CO)CCN(Cc3ccc4cccc(F)c4n3)CC2)c1	-5.6	4.0	-1.9	-4.5	90.1*
O=c1[nH]c(CN2CCN(S(=O)(=O)c3cccs3)CC2)nc2c(Br)cc(Br)cc12	9.7	1.1	0.9	-2.0	-15.3
COc1ccccc1N1CCN(C(c2ccc(C)cc2)c2nnnn2C(C)C)CC1 (stereo not given)	38.1*	3.1	8.2	-1.2	5.7
Cc1ccc(/C=C/S(=O)(=O)NCC(=O)OCC(=O)N2CC(=O)Nc3ccccc32)cc1	-8.3	-1.4	2.8	1.1	2.6
NC(=O)c1cc2ccccc2oc1=NCc1ccccc1	11.6	-0.1	5.3	-14.4	4.9
Cc1cc(C)n(/N=C/c2cccs2)c(=O)c1C#N	3.9	10.8*	-0.3	-29.2	-5.1
CCOC(=O)C1=C(C)N(C)C(=S)NC1c1ccccc1 (stereo not given)	-3.1	2.5	-0.6	-13.4	-2.2
Cc1cccc(S(=O)(=O)Nc2nc3ccccc3nc2Nc2ccc3c(c2)OCO3)c1	-0.6	5.9	3.2	-11.3	-10.6
O=C(c1ccc(Cn2c(=S)[nH]c3ccc(Br)cc3c2=O)cc1)N1CCN(C2CCCCC2)CC1	-8.5	5.3	0.2	-9.6	-19.7
CCOC(=O)c1cc2c(=O)n3ccccc3nc2n(CC2CCCO2)c1=NC(C)=O (stereo not given)	nt	-2.1	192.9*	-18.6	nt
CCCCC(=O)/C=C/n1c(=S)oc2ccccc21	68.5*	-2.2	4.0	-5.7	-11.6
COc1cc(/C=N/Nc2cc(C)nc(NS(=O)(=O)c3ccccc3)n2)ccc1O	-10.5	10.0*	6.1	-82.6	1.0
COc1cc(OC)c(/C=N/NC(=O)c2ccncc2)cc1Br	-25.5	-1.2	4.0	-27.5	-3.7
COc1cc(S(=O)(=O)Nc2ccc(C)cc2)ccc1N=Cc1c(C)c(C#N)c(=O)n(C)c1O	-5.1	-3.0	14.7	-5.9	-3.9
CC(=O)Nc1ccc(N2CCCC2)cc1	-10.3	-0.4	9.8	-5.1	1.4
SMILES	Mdm2 ligase inh	Wee1 degr inh	Hck-Nef inh	TbHK1 inh	14-3-3 Bad PPI
O=C(O)/C=C\C(=O)Nc1cccc(NC(=O)c2ccccc2)c1	-12.5	1.6	21.5	-6.1	-9.4
CCc1ccc(S(=O)(=O)Nc2ccc(-c3nc4cccnc4s3)cc2)s1	-18.1	1.5	7.5	-18.0	6.7
CCN1CCN(C(=S)NCCc2ccccc2)CC1	-18.7	-1.1	0.0	3.4	84.9*
CCc1c(C)c2cc(Cl)c(O)c(CN(C)C)c2oc1=O	-4.6	1.2	122.8*	-26.7	-1.9
CC(C)N(C(=O)NC(=O)NCC1CCCO1)S(C)(=O)=O (stereo not given)	-8.4	9.5*	-0.4	6.7	9.2
COc1ccc(C2C(CC(=O)O)=C(O)C(=O)N2c2ccccc2)cc1 (stereo not given)	33.5*	-2.4	-0.6	-1.9	4.7
COc1ccc(C(O)c2nccc3cc(OC)c(OC)cc23)cc1OC (stereo not given)	-3.1	1.5	4.9	-2.6	91.9*
COCCn1c(C)cc(C2=NNC(=Nc3ccc(Cl)cc3Cl)SC2)c1C	12.9	1.3	0.3	-13.9	71.9*
Cc1cccc(C(=O)N2CCN(Cc3ccc4c(c3)OCO4)CC2)c1	-13.1	9.3*	3.7	-0.4	-2.9
Cc1cc(/N=C/N(C)C)on1	11.4	-1.3	-1.3	6.2	-9.6
O=C(Cn1cnc([N+](=O)[O-])c1)Nc1cc(Oc2ccc(Cl)cc2Cl)cc([N+](=O)[O-])c1	-27.8	0.3	10.1	12.1	3.4
CC(C)c1ccc2[nH]c(O)c(N=NC(=O)c3cccc(S(=O)(=O)Nc4cccc(Cl)c4)c3)c2c1	nt	10.6*	17.4	-38.1	10.4
Clc1ccc2oc(-c3cccnc3NCc3ccccc3)nc2c1	13.7	1.6	90.4*	2.4	1.1
CC(C)c1nnc(NC(=O)C2CCCO2)s1 (stereo not given)	5.5	-1.8	24.1	4.1	-7.1
COc1ccc(NC(=O)CN2CCCCC2)cc1	-5.2	0.9	3.1	2.7	27.6
CCOC(=O)c1c(NC(=O)Cn2nc([N+](=O)[O-])c(Br)c2C)sc2c1CCC(C)C2 (stereo not given)	-5.3	-1.6	-1.8	-9.9	0.5
O=C(CSCc1c(F)cccc1Cl)Nc1ccccc1C(=O)N1CCOCC1	0.7	-2.3	23.1	-3.3	-2.4
COc1ccc(Nc2nc(C)c3ccccc3n2)cc1	-23.2	-3.2	0.6	27.2	92.8*
CCOC(=O)CC1C(=O)NCCN1C(=O)Nc1ccc(Cl)cc1 (stereo not given)	-1.4	1.9	-0.2	-7.1	73.3*[fluorescence artefact?]
CCC(C)[C@H](NC(=O)N1CCCCCC1)C(=O)OC (stereo not given in full)	-11.0	-0.1	13.7	-4.4	-2.8
CCOc1ccc(NC(=O)CN2CCN(CC(=O)Nc3cccc(F)c3)CC2)cc1	10.5	-0.9	-8.5	-11.1	1.1
CCN(CC)CCCN=C(C)C1=C(O)c2ccccc2C1=O	-7.0	-2.1	2.3	-33.5	-18.6
Cc1cc(/C=N/NC(=O)c2ccc(O)cc2)c(C)n1CC(C)C	-4.8	-1.6	3.1	-40.3	-7.1
COc1ccccc1CNC(=S)NC1CCCC1	-1.9	-0.2	0.6	-1.7	-3.1
S=C(Nc1ccccc1Cl)N1CCOCC1	2.3	-0.7	6.7	-2.9	-5.8
CCOC(=O)C1=C(N)n2c(s/c(=C\c3cccnc3)c2=O)=C(C(=O)OC)C1c1cccnc1 (stereo not given)	nt	10.0*	-9.3	2.4	nt

Screening results (PubChem BioAssay)
